Test results as given in ChEMBL document CHEMBL3124872, “Discovery and early development of TMC647055, a non-nucleoside inhibitor of the hepatitis C virus NS5B polymerase” (J Med Chem, 2014).
The source made the active and inactive calls. The rule behind the calls is not given here.

Tests used:
Hepatitis C virus [1] = assay: Antiviral activity against Hepatitis C virus genotype 1a infected in human assessed as log10 reduction in HCV RNA level at 500 mg, po bid for 5 days followed by morning dose on day 6 relative to control; type: functional, Hepacivirus hominis, subtype 1a
Outline: (§1)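 Oral b.i.d. dosing of HCV genotype 1-infected patients at 500 mg or 1000 mg for 5 days, plus a morning dose on day 6, in hydroxypropyl-β-cyclodextrin vehicle. Read-out was the median maximum decrease in plasma HCV RNA from baseline (log10), using patients with HCV RNA data available up to Day 6.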

Hepatitis C virus [2] = assay: Antiviral activity against Hepatitis C virus genotype 1a infected in po dosed human assessed as decrease in HCV RNA level administered bid for 5 days followed by morning dose on day 6; type: functional, organism-based; conditions: Hepacivirus hominis; subtype 1a
Outline: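 HCV genotype 1-infected patients received oral b.i.d. doses of 500 mg or 1000 mg in a hydroxypropyl-β-cyclodextrin vehicle for 5 days, plus a morning dose on day 6. The read-out was the median maximum decrease in HCV RNA from baseline in GT1a patients with data up to Day 6.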

Homo sapiens [3] = assay: Drug metabolism in human assessed as CYP3A4-induced 4-beta-hydroxycholesterol level at 300 to 1250 mg, po bid for 5 days followed by morning dose on day 6; type: ADME, organism-based; conditions: in vivo, 120 h
Outline: (§2)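 Healthy volunteers given oral b.i.d. doses of 300, 1000 or 1250 mg for 5 days plus a morning dose on day 6, in hydroxypropyl-β-cyclodextrin vehicle; adverse events, laboratory parameters, vital signs, food consumption, appetite, ECG and plasma 4-β-hydroxycholesterol (CYP3A4 induction marker) monitored.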

[4] = Selectivity ratio of EC50 for Hepatitis C virus genotype 2b to EC50 for wild-type Hepatitis C virus Con 1b; type: functional
Outline: (§3)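 Transient replicon assay using chimeric replicons carrying NS5B from genotype 2a or 2b patient isolates. EC50 was compared with that against the genotype 1b replicon.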

Homo sapiens [5] = assay: Toxicity in HCV genotype 1-infected patient assessed as effect on ECG profile at 500 to 1000 mg, po bid for 5 days followed by morning dose on day 6; type: organism-based; conditions: in vivo, 120 h
Outline: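 HCV genotype 1-infected patients given oral b.i.d. doses of 500 or 1000 mg for 5 days plus a morning dose on day 6, in hydroxypropyl-β-cyclodextrin vehicle; adverse events with grading, laboratory parameters, vital signs, food consumption, appetite and ECG monitored.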

Homo sapiens [6] = assay: Toxicity in human assessed as effect on ECG profile at 300 to 1250 mg, po bid for 5 days followed by morning dose on day 6; type: organism-based; conditions: in vivo, 120 h; outline: as §2
Hepatitis C virus [7] = assay: Antiviral activity against Hepatitis C virus genotype 1b infected in human HuH7 assessed as rebound of replicon RNA at 3.75 uM preincubated for 2 weeks followed by 3 week rebound phase by RT-PCR analysis; type: functional, organism-based; conditions: Hepacivirus hominis, Huh-7
Outline: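 Clearance-and-rebound test in Huh7-Luc genotype 1b replicon cells. Cells were incubated with inhibitor (3.75 μM alone) for 14 days, then held for a 3-week rebound phase without inhibitor. Replicon RNA was followed for clearance and rebound.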

Hepatitis C virus [8] = assay: Antiviral activity against Hepatitis C virus harboring […] Y93H mutant infected in human HuH7 by luciferase reporter gene assay; type: functional, organism-based; conditions: Hepacivirus hominis; Huh-7
Hepatitis C virus [9] = assay: Antiviral activity against Hepatitis C virus harboring […] L31V mutant infected in human HuH7 by luciferase reporter gene assay; type: functional, organism-based; conditions: Hepacivirus hominis; Huh-7
Hepatitis C virus [10] = assay: Antiviral activity against Hepatitis C virus harboring […] D168V mutant infected in human HuH7 by luciferase reporter gene assay; type: functional, organism-based; conditions: Hepacivirus hominis; Huh-7
Hepatitis C virus [11] = assay: Antiviral activity against Hepatitis C virus harboring […] R155K mutant infected in human HuH7 by luciferase reporter gene assay; type: functional, organism-based; conditions: Hepacivirus hominis; Huh-7
Hepatitis C virus [12] = assay: Antiviral activity against Hepatitis C virus genotype 1b harboring NS5B NNI-1 site P495L mutant infected in human HuH7 by luciferase reporter gene assay relative to wild-type HCV genotype 1b; type: functional, Hepacivirus hominis, Huh-7
[13] = Selectivity ratio of EC50 for Hepatitis C virus genotype 2a to EC50 for wild-type Hepatitis C virus Con 1b; type: functional; outline: as §3
Hepatitis C virus [14] = assay: Antiviral activity against Hepatitis C virus genotype 6a infected in human HuH7 by transient replicon assay; type: functional, organism-based, Hepacivirus hominis; conditions: Huh-7
Outline: (§4)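 Transient replicon assay using chimeric replicons whose NS5B region is derived from patient isolates of the stated genotype.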

Hepatitis C virus [15] = assay: Antiviral activity against Hepatitis C virus genotype 4a infected in human HuH7 by transient replicon assay; type: functional, organism-based, Hepacivirus hominis; conditions: Huh-7; outline: as §4
Hepatitis C virus [16] = assay: Antiviral activity against Hepatitis C virus genotype 3a infected in human HuH7 by transient replicon assay; type: functional, organism-based, Hepacivirus hominis; conditions: Huh-7; outline: as §4
Hepatitis C virus [17] = assay: Antiviral activity against Hepatitis C virus genotype 2a infected in human HuH7 by transient replicon assay; type: functional, organism-based, Hepacivirus hominis; conditions: Huh-7; outline: as §4
Hepatitis C virus [18] = assay: Antiviral activity against Hepatitis C virus genotype 1b infected in human HuH7 by transient replicon assay; type: functional, organism-based, Hepacivirus hominis; conditions: Huh-7; outline: as §4
Hepatitis C virus [19] = assay: Antiviral activity against wild-type Hepatitis C virus Con 1b infected in human HuH7 by transient replicon assay; type: functional, organism-based, Hepacivirus hominis; conditions: isolate Con1, Huh-7
[20] = Binding affinity to Hepatitis C virus genotype 6a NS5B by surface plasmon resonance analysis; set-up: species or system Hepatitis C virus subtype 6a
Outline: (§5)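 Surface plasmon resonance binding to NS5B polymerase of the stated genotype; association and dissociation rate constants measured, from which Kd and residence half-life were derived; median Kd reported.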

[21] = Binding affinity to Hepatitis C virus genotype 5a NS5B by surface plasmon resonance analysis; set-up: species or system Hepatitis C virus subtype 5a; outline: as §5
[22] = Binding affinity to Hepatitis C virus genotype 4a NS5B by surface plasmon resonance analysis; set-up: species or system Hepatitis C virus subtype 4a; outline: as §5
[23] = Binding affinity to Hepatitis C virus genotype 2b NS5B by surface plasmon resonance analysis; set-up: species or system Hepatitis C virus subtype 2b; outline: as §5
[24] = Binding affinity to Hepatitis C virus genotype 1b NS5B by surface plasmon resonance analysis; set-up: species or system Hepatitis C virus subtype 1b; outline: as §5
[25] = Binding affinity to Hepatitis C virus Con 1b wild-type NS5B by surface plasmon resonance analysis; set-up: species or system Hepatitis C virus (isolate Con1); outline: as §5
[26] = Cytotoxicity against African green monkey Vero E6 cells after 3 days by resazurin-based fluorescence analysis; type: cell-based; conditions: chlorocebus sabaeus
[27] = Cytotoxicity against human HepG2 cells after 3 days by resazurin-based fluorescence analysis; type: cell-based
Hepatitis C virus [28] = assay: Antiviral activity against Hepatitis C virus genotype 1a infected in human HuH7-SG cells after 3 days by RT-PCR analysis; type: functional, organism-based, Hepacivirus hominis; conditions: subtype 1a, Huh-7, 72 h
Hepatitis C virus [29] = assay: Antiviral activity against Hepatitis C virus genotype 1b infected in human HuH7 cells after 72 hrs by luciferase reporter gene assay in presence of 40% human plasma relative to control; type: functional, Hepacivirus hominis, Huh-7
[30] = Cytotoxicity against human MT4 cells; type: cell-based
Rattus norvegicus = assay: Toxicity in rat assessed as decrease in body weight at 1000 mg/kg/day after 5 days; type: organism-based; conditions: in vivo, 120 h
Hepatitis C virus [31] = assay: Antiviral activity against Hepatitis C virus genotype 1b infected in human assessed as reduction in plasma HCV RNA level administered for 10 days measured on day 11; type: functional, organism-based; conditions: Hepacivirus hominis
Outline: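 HCV genotype 1a- and 1b-infected patients received oral 1000 mg b.i.d. together with an NS3/4A protease inhibitor at 150 mg q.d. for 10 days. The read-out was the median decrease in plasma HCV RNA (log10 IU/mL) at day 11.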

Hepatitis C virus [32] = assay: Antiviral activity against Hepatitis C virus genotype 1a infected in human assessed as log10 reduction in HCV RNA level at 1000 mg, po bid for 5 days followed by morning dose on day 6 relative to control; type: functional, Hepacivirus hominis, subtype 1a; outline: as §1

COc1ccc2c(c1)C=C1Cn3c-2c(C2CCCCC2)c2ccc(cc23)C(=O)NS(=O)(=O)N(C)CCOCCN(C)C1=O [TMC-647055]
FC (Hepatitis C virus [1]): 1.4 | Activity (Hepatitis C virus [2]): Dose-dependent effect | Drug metabolism (Homo sapiens [3]): Active | Ratio EC50 [4]: >200 | Activity (Homo sapiens [5]): Non-toxic | Activity (Homo sapiens [6]): Non-toxic | Activity (Hepatitis C virus [7]): inactive | Activity (Hepatitis C virus [8]): Active | Activity (Hepatitis C virus [9]): Active | Activity (Hepatitis C virus [10]): Active | Activity (Hepatitis C virus [11]): Active | fold change (FC) (Hepatitis C virus [12]): 371 | Ratio EC50 [13]: >200 | EC50 (Hepatitis C virus [14]): 113 nM | EC50 (Hepatitis C virus [15]): 97 nM | EC50 (Hepatitis C virus [16]): 88 nM | EC50 (Hepatitis C virus [17]): 12500 nM | EC50 (Hepatitis C virus [18]): 27 nM | EC50 (Hepatitis C virus [19]): 51 nM | Kd [20]: 30 nM | Kd [21]: 21 nM | Kd [22]: 2 nM | Kd [23]: 880 nM | Kd [24]: 3.9 nM | Kd [25]: 4.1 nM | CC50 at 72 h [26]: > 50000 nM | CC50 at 72 h [27]: > 50000 nM | EC50 (Hepatitis C virus [28]): 166 nM | fold change (FC) (Hepatitis C virus [29]): 9 | CC50 [30]: 28900 nM | Activity (Rattus norvegicus): Toxic | Activity (Hepatitis C virus [31]): Active | FC (Hepatitis C virus [32]): 2.4
